In brackets after ≈: the same amount, converted by molar mass. Activity calls are given as the source filed them. No cut-off for these calls is given here.

Here are results for three compounds from ChEMBL document CHEMBL1158747, “Cyclic peptides of the nocardamine class from a marine-derived bacterium of the genus Streptomyces” (J Nat Prod, 2005).

One assay deals with Bacillus subtilis. The experiment in a line: Antibacterial activity against Bacillus subtilis ATCC 6633 at 200 ug/mL. It counts as functional, organism-based.
Another assay deals with Micrococcus luteus. In words: Antibacterial activity against Micrococcus luteus ATCC 10240 at 200 ug/mL. It counts as functional, organism-based.
The next assay has as its system Staphylococcus aureus. The experiment in a line: Antibacterial activity against Staphylococcus aureus ATCC 6538 at 200 ug/mL. It counts as functional, organism-based.
The test system of another assay is Escherichia coli. In words: Antibacterial activity against Escherichia coli ATCC 11775 at 200 ug/mL. The format is functional, organism-based.
Another assay relates to Klebsiella pneumoniae. The experiment in a line: Antibacterial activity against Klebsiella pneumoniae ATCC 10031 at 200 ug/mL. It counts as functional, organism-based.
The subject of another assay is Salmonella typhimurium. The experiment in a line: Antibacterial activity against Salmonella Typhimurium ATCC 14028 at 200 ug/mL. Particulars: Salmonella enterica subsp. enterica serovar Typhimurium. The format is functional, organism-based.
Another assay has as its system Candida albicans. The experiment in a line: Antifungal activity against Candida albicans ATCC 10231 at 200 ug/mL. It counts as functional, organism-based.
In assay [1] the test system is Trichophyton mentagrophytes. The experiment in a line: Antifungal activity against Trichophyton mentagrophytes IFO 40996 at 200 ug/mL. The format is functional, organism-based.
A further assay has as its system Trichophyton rubrum. In words: Antifungal activity against Trichophyton rubrum IFO 6204 at 200 ug/mL. It counts as functional, organism-based.
The subject of another assay is Proteus vulgaris. In words: […] activity against Proteus vulgaris ATCC 3851 at 200 ug/mL. The format is functional, organism-based.
Assay [2] is described as follows: Inhibition of Staphylococcus aureus sortase B. In outline:
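Recombinant sortase B enzyme; inhibition given as EC50 in µg/mL.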

As to `O=C1CCC(=O)N(O)CCCCCNC(=O)CCC(=O)N(O)CCCCCNC(=O)CCC(=O)N(O)CCCCCN1` [NOCARDAMINE], the outcome in the assay with Bacillus subtilis, in the assay on Micrococcus luteus, in the assay on Staphylococcus aureus, in the assay on Escherichia coli, in the assay on Klebsiella pneumoniae and with Salmonella typhimurium was inactive. Also, the result (in the assay with Candida albicans; in assay [1]; with Trichophyton rubrum; with Proteus vulgaris) was inactive. In [2], this compound returned a concentration giving a half-maximal response (EC50) greater than 200 µg/mL.
On to `O=C1CCC(=O)N(O)CCCCCNC(=O)CCC(=O)N(O)CCCCNC(=O)CCC(=O)N(O)CCCCCN1` [DESMETHYLENYLNOCARDAMINE], for which the result with Bacillus subtilis, with Micrococcus luteus, in the assay with Staphylococcus aureus, with Escherichia coli, in the assay on Klebsiella pneumoniae and in the assay on Salmonella typhimurium was inactive. Moreover, the result (in the assay on Candida albicans; in [1]; in the assay with Trichophyton rubrum; in the assay with Proteus vulgaris) was inactive. The concentration giving a half-maximal response (EC50) in [2] was 126.4 µg/mL (≈ 215 µM).
`O=C1CCC(=O)NCCCCCN(O)C(=O)CCC(=O)NCCCCCN(O)C(=O)CCC(=O)NCCCCCN1` [DEHYDROXYNOCARDAMINE]: the outcome with Bacillus subtilis, in the assay with Micrococcus luteus, in the assay with Staphylococcus aureus, in the assay with Escherichia coli, in the assay with Klebsiella pneumoniae and in the assay on Salmonella typhimurium was inactive. Moreover, the outcome (in the assay with Candida albicans; in assay [1]; with Trichophyton rubrum; in the assay on Proteus vulgaris) was inactive. In assay [2], this compound displayed a half-maximal effective concentration (EC50) of 88.3 µg/mL (≈ 151 µM).
